Active and inactive are the calls of the source. No cut-off for these calls is given here.
Key:
[1] = system: Bromus diandrus var. rigidus; assay: Herbicidal activity against ALS-inhibiting herbicide-resistant two-leaf stage Bromus diandrus var. rigidus biotype R4 seedlings assessed as reduction in above-ground biomass exposed to compound spraying in presence of 1000 g/ha cytochrome P450 inhibitor malathion measured […]; type: functional, organism-based
Procedure, shortened: (§1)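 Seeds were germinated on 1% water agar for 7–10 days at ambient conditions, then sprayed at the 2–3-leaf stage. Malathion at 1000 g ha−1 was sprayed 30 min before the herbicide, or omitted. Herbicide doses were 18.75–600 g ha−1. Survival and dried above-ground biomass were assessed 21 days after treatment, with two replicates. LD50 came from non-linear regression, and R/S is the ratio of resistant to susceptible LD50.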

[2] = system: Bromus diandrus var. rigidus; assay: Herbicidal activity against ALS-inhibiting herbicide-resistant two-leaf stage Bromus diandrus var. rigidus biotype R5 seedlings assessed as reduction in above-ground biomass exposed to compound spraying in presence of 1000 g/ha cytochrome P450 inhibitor malathion measured […]; type: functional, organism-based; procedure, shortened: as §1
[3] = system: Bromus diandrus var. rigidus; assay: Resistance index, ratio of LD50 for ALS-inhibiting herbicide-resistant two-leaf stage Bromus diandrus var. rigidus biotype R4 in presence of 1000 g/ha cytochrome P450 inhibitor malathion to LD50 for ALS-inhibiting herbicide-susceptible two-leaf stage Bromus diandrus var. rigidus in presence of 1000 g/ha cytochrome P450 inhibitor malathion; type: functional; procedure, shortened: as §1
[4] = system: Bromus diandrus var. rigidus; assay: Herbicidal activity against ALS-inhibiting herbicide-resistant two-leaf stage Bromus diandrus var. rigidus biotype R1 seedlings exposed to compound spraying in absence of 1000 g/ha cytochrome P450 inhibitor malathion measured […]; type: functional; procedure, shortened: as §1
[5] = system: Bromus diandrus var. rigidus; assay: Herbicidal activity against ALS-inhibiting herbicide-resistant two-leaf stage Bromus diandrus var. rigidus biotype R4 seedlings exposed to compound spraying in presence of 1000 g/ha cytochrome P450 inhibitor malathion measured […] after compound spraying; type: functional; procedure, shortened: as §1
[6] = system: Bromus diandrus var. rigidus; assay: Herbicidal activity against ALS-inhibiting herbicide-resistant two-leaf stage Bromus diandrus var. rigidus biotype R2 seedlings exposed to compound spraying in presence of 1000 g/ha cytochrome P450 inhibitor malathion measured […]; type: functional; procedure, shortened: as §1
[7] = system: Bromus diandrus var. rigidus; assay: Resistance index, ratio of LD50 for ALS-inhibiting herbicide-resistant two-leaf stage Bromus diandrus var. rigidus biotype R3 in presence of 1000 g/ha cytochrome P450 inhibitor malathion to LD50 for ALS-inhibiting herbicide-susceptible two-leaf stage Bromus diandrus var. rigidus in presence of 1000 g/ha cytochrome P450 inhibitor malathion; type: functional; procedure, shortened: as §1
[8] = system: Bromus diandrus var. rigidus; assay: Herbicidal activity against ALS-inhibiting herbicide-resistant two-leaf stage Bromus diandrus var. rigidus biotype R6 seedlings exposed to compound spraying in absence of 1000 g/ha cytochrome P450 inhibitor malathion measured […]; type: functional; procedure, shortened: as §1
[9] = system: Bromus diandrus var. rigidus; assay: Herbicidal activity against ALS-inhibiting herbicide-resistant two-leaf stage Bromus diandrus var. rigidus biotype R3 seedlings exposed to compound spraying in absence of 1000 g/ha cytochrome P450 inhibitor malathion measured […]; type: functional; procedure, shortened: as §1
[10] = system: Bromus diandrus var. rigidus; assay: Herbicidal activity against ALS-inhibiting herbicide-susceptible two-leaf stage Bromus diandrus var. rigidus seedlings exposed to compound spraying in presence of 1000 g/ha cytochrome P450 inhibitor malathion measured […]; type: functional; procedure, shortened: as §1
[11] = system: Bromus diandrus var. rigidus; assay: Resistance index, ratio of LD50 for ALS-inhibiting herbicide-resistant two-leaf stage Bromus diandrus var. rigidus biotype R2 in presence of 1000 g/ha cytochrome P450 inhibitor malathion to LD50 for ALS-inhibiting herbicide-susceptible two-leaf stage Bromus diandrus var. rigidus in presence of 1000 g/ha cytochrome P450 inhibitor malathion; type: functional; procedure, shortened: as §1
[12] = system: Bromus diandrus var. rigidus; assay: Herbicidal activity against ALS-inhibiting herbicide-resistant two-leaf stage Bromus diandrus var. rigidus biotype R6 seedlings assessed as reduction in above-ground biomass exposed to compound spraying in presence of 1000 g/ha cytochrome P450 inhibitor malathion measured […]; type: functional, organism-based; procedure, shortened: as §1
[13] = system: Bromus diandrus var. rigidus; assay: Resistance index, ratio of LD50 for ALS-inhibiting herbicide-resistant two-leaf stage Bromus diandrus var. rigidus biotype R5 in absence of 1000 g/ha cytochrome P450 inhibitor malathion to LD50 for ALS-inhibiting herbicide-susceptible two-leaf stage Bromus diandrus var. rigidus in absence of 1000 g/ha cytochrome P450 inhibitor malathion; type: functional; procedure, shortened: as §1
[14] = system: Bromus diandrus var. rigidus; assay: Herbicidal activity against ALS-inhibiting herbicide-resistant two-leaf stage Bromus diandrus var. rigidus biotype R4 seedlings exposed to compound spraying in absence of 1000 g/ha cytochrome P450 inhibitor malathion measured […]; type: functional; procedure, shortened: as §1
[15] = system: Bromus diandrus var. rigidus; assay: Resistance index, ratio of LD50 for ALS-inhibiting herbicide-resistant two-leaf stage Bromus diandrus var. rigidus biotype R6 in presence of 1000 g/ha cytochrome P450 inhibitor malathion to LD50 for ALS-inhibiting herbicide-susceptible two-leaf stage Bromus diandrus var. rigidus in presence of 1000 g/ha cytochrome P450 inhibitor malathion; type: functional; procedure, shortened: as §1
[16] = system: Bromus diandrus var. rigidus; assay: Resistance index, ratio of LD50 for ALS-inhibiting herbicide-resistant two-leaf stage Bromus diandrus var. rigidus biotype R3 in absence of 1000 g/ha cytochrome P450 inhibitor malathion to LD50 for ALS-inhibiting herbicide-susceptible two-leaf stage Bromus diandrus var. rigidus in absence of 1000 g/ha cytochrome P450 inhibitor malathion; type: functional; procedure, shortened: as §1
[17] = system: Bromus diandrus var. rigidus; assay: Herbicidal activity against ALS-inhibiting herbicide-resistant two-leaf stage Bromus diandrus var. rigidus biotype R6 seedlings exposed to compound spraying in presence of 1000 g/ha cytochrome P450 inhibitor malathion measured […]; type: functional; procedure, shortened: as §1
[18] = system: Bromus diandrus var. rigidus; assay: Herbicidal activity against ALS-inhibiting herbicide-resistant two-leaf stage Bromus diandrus var. rigidus biotype R1 seedlings assessed as reduction in above-ground biomass exposed to compound spraying in presence of 1000 g/ha cytochrome P450 inhibitor malathion measured […]; type: functional, organism-based; procedure, shortened: as §1
[19] = system: Bromus diandrus var. rigidus; assay: Resistance index, ratio of LD50 for ALS-inhibiting herbicide-resistant two-leaf stage Bromus diandrus var. rigidus biotype R5 in presence of 1000 g/ha cytochrome P450 inhibitor malathion to LD50 for ALS-inhibiting herbicide-susceptible two-leaf stage Bromus diandrus var. rigidus in presence of 1000 g/ha cytochrome P450 inhibitor malathion; type: functional; procedure, shortened: as §1
[20] = system: Bromus diandrus var. rigidus; assay: Herbicidal activity against ALS-inhibiting herbicide-resistant two-leaf stage Bromus diandrus var. rigidus biotype R5 seedlings exposed to compound spraying in absence of 1000 g/ha cytochrome P450 inhibitor malathion measured […]; type: functional; procedure, shortened: as §1
[21] = system: Bromus diandrus var. rigidus; assay: Herbicidal activity against ALS-inhibiting herbicide-susceptible two-leaf stage Bromus diandrus var. rigidus seedlings exposed to compound spraying in absence of 1000 g/ha cytochrome P450 inhibitor malathion measured […] after compound spraying; type: functional; procedure, shortened: as §1
[22] = system: Bromus diandrus var. rigidus; assay: Herbicidal activity against ALS-inhibiting herbicide-resistant two-leaf stage Bromus diandrus var. rigidus biotype R2 seedlings assessed as reduction in above-ground biomass exposed to compound spraying in presence of 1000 g/ha cytochrome P450 inhibitor malathion measured […]; type: functional, organism-based; procedure, shortened: as §1
[23] = system: Bromus diandrus var. rigidus; assay: Herbicidal activity against ALS-inhibiting herbicide-resistant two-leaf stage Bromus diandrus var. rigidus biotype R3 seedlings assessed as reduction in above-ground biomass exposed to compound spraying in presence of 1000 g/ha cytochrome P450 inhibitor malathion measured […]; type: functional, organism-based; procedure, shortened: as §1
[24] = system: Bromus diandrus var. rigidus; assay: Herbicidal activity against ALS-inhibiting herbicide-resistant two-leaf stage Bromus diandrus var. rigidus biotype R2 seedlings exposed to compound spraying in absence of 1000 g/ha cytochrome P450 inhibitor malathion measured […] after compound spraying; type: functional; procedure, shortened: as §1
[25] = system: Bromus diandrus var. rigidus; assay: Herbicidal activity against ALS-inhibiting herbicide-resistant two-leaf stage Bromus diandrus var. rigidus biotype R5 seedlings exposed to compound spraying in presence of 1000 g/ha cytochrome P450 inhibitor malathion measured […]; type: functional; procedure, shortened: as §1
[26] = system: Bromus diandrus var. rigidus; assay: Herbicidal activity against ALS-inhibiting herbicide-resistant two-leaf stage Bromus diandrus var. rigidus biotype R1 seedlings exposed to compound spraying in presence of 1000 g/ha cytochrome P450 inhibitor malathion measured […]; type: functional; procedure, shortened: as §1
[27] = system: Bromus diandrus var. rigidus; assay: Herbicidal activity against ALS-inhibiting herbicide-resistant two-leaf stage Bromus diandrus var. rigidus biotype R3 seedlings exposed to compound spraying in presence of 1000 g/ha cytochrome P450 inhibitor malathion measured […]; type: functional; procedure, shortened: as §1
[28] = system: Bromus diandrus var. rigidus; assay: Resistance index, ratio of LD50 for ALS-inhibiting herbicide-resistant two-leaf stage Bromus diandrus var. rigidus biotype R1 in presence of 1000 g/ha cytochrome P450 inhibitor malathion to LD50 for ALS-inhibiting herbicide-susceptible two-leaf stage Bromus diandrus var. rigidus in presence of 1000 g/ha cytochrome P450 inhibitor malathion; type: functional; procedure, shortened: as §1
[29] = system: Bromus diandrus var. rigidus; assay: Resistance index, ratio of LD50 for ALS-inhibiting herbicide-resistant two-leaf stage Bromus diandrus var. rigidus biotype R2 in absence of 1000 g/ha cytochrome P450 inhibitor malathion to LD50 for ALS-inhibiting herbicide-susceptible two-leaf stage Bromus diandrus var. rigidus in absence of 1000 g/ha cytochrome P450 inhibitor malathion; type: functional; procedure, shortened: as §1
[30] = system: Bromus diandrus var. rigidus; assay: Resistance index, ratio of LD50 for ALS-inhibiting herbicide-resistant two-leaf stage Bromus diandrus var. rigidus biotype R6 in absence of 1000 g/ha cytochrome P450 inhibitor malathion to LD50 for ALS-inhibiting herbicide-susceptible two-leaf stage Bromus diandrus var. rigidus in absence of 1000 g/ha cytochrome P450 inhibitor malathion; type: functional; procedure, shortened: as §1
[31] = system: Bromus diandrus var. rigidus; assay: Resistance index, ratio of LD50 for ALS-inhibiting herbicide-resistant two-leaf stage Bromus diandrus var. rigidus biotype R1 in absence of 1000 g/ha cytochrome P450 inhibitor malathion to LD50 for ALS-inhibiting herbicide-susceptible two-leaf stage Bromus diandrus var. rigidus in absence of 1000 g/ha cytochrome P450 inhibitor malathion; type: functional; procedure, shortened: as §1
[32] = system: Bromus diandrus var. rigidus; assay: Resistance index, ratio of LD50 for ALS-inhibiting herbicide-resistant two-leaf stage Bromus diandrus var. rigidus biotype R4 in absence of 1000 g/ha cytochrome P450 inhibitor malathion to LD50 for ALS-inhibiting herbicide-susceptible two-leaf stage Bromus diandrus var. rigidus in absence of 1000 g/ha cytochrome P450 inhibitor malathion; type: functional; procedure, shortened: as §1

CCS(=O)(=O)c1nc2ccccn2c1S(=O)(=O)NC(=O)Nc1nc(OC)cc(OC)n1 [SULFOSULFURON]
Activity [1]: Active | Activity [2]: Active | Ratio [3]: 2.1 | LD50 [4]: 183 g/ha | LD50 [5]: 13 g/ha | LD50 [6]: 10 g/ha | Ratio [7]: 2.6 | LD50 [8]: 127 g/ha | LD50 [9]: 173 g/ha | LD50 [10]: 6 g/ha | Ratio [11]: 1.6 | Activity [12]: Active | Ratio [13]: 6.6 | LD50 [14]: 239 g/ha | Ratio [15]: 1.8 | Ratio [16]: 8.2 | LD50 [17]: 11 g/ha | Activity [18]: Active | Ratio [19]: 2 | LD50 [20]: 140 g/ha | LD50 [21]: 21 g/ha | Activity [22]: Active | Activity [23]: Active | LD50 [24]: 166 g/ha | LD50 [25]: 12 g/ha | LD50 [26]: 16 g/ha | LD50 [27]: 16 g/ha | Ratio [28]: 2.6 | Ratio [29]: 7.9 | Ratio [30]: 6 | Ratio [31]: 8.7 | Ratio [32]: 11.3
